# Assay results as given in ChEMBL document CHEMBL2331406, “In vitro activity of scorpiand-like azamacrocycle derivatives in promastigotes and intracellular amastigotes of Leishmania infantum and Leishmania braziliensis” (Eur J Med Chem, 2013).
# Calls of active or inactive are those of the source. The calls are words filed in the database; no cut-off is given here.
# Key:
# [1] = Selectivity index, ratio of IC50 for mouse J774.2 cells to IC50 for promastigote form of Leishmania braziliensis MHOM/BR/1975/M2904; type: toxicity; conditions: J774.2 cells, read-out: Ratio IC50
# Leishmania braziliensis [2] = assay: Antileishmanial activity against promastigote form of Leishmania braziliensis MHOM/BR/1975/M2904 assessed as change in acetate metabolite production at IC25 concentration after 96 hrs by H1-NMR analysis; type: functional, MHOM/BR/75/M2904
# How it was run: (§1)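 Promastigote cultures, initial 5 × 10^5 cells/mL, given the IC25 of compound; controls left untreated. Incubated 96 h at 28 °C, then centrifuged at 400g for 10 min. Excreted metabolites in the medium identified by 1H NMR spectra and compared with untreated control.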
# [3] = Ratio of compound selectivity index to glucantime selectivity index for promastigote form of Leishmania infantum MCAN/ES/2001/UCM-10 over mouse J774.2 cells
# How it was run: (§2)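 J774.2 toxicity: 72 h at the same concentrations, viability by flow cytometry with propidium iodide/fluorescein diacetate; IC50 by linear regression. SI = macrophage IC50/parasite IC50; ratio is compound SI over Glucantime SI.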
# Leishmania infantum [4] = assay: Antileishmanial activity against promastigote form of Leishmania infantum MCAN/ES/2001/UCM-10 assessed as change in acetate metabolite production at IC25 concentration after 96 hrs by H1-NMR analysis; type: functional; how it was run: as §1
# Leishmania braziliensis [5] = assay: Antileishmanial activity against promastigote form of Leishmania braziliensis MHOM/BR/1975/M2904 assessed as change in succinate metabolite production at IC25 concentration after 96 hrs by H1-NMR analysis; type: functional, MHOM/BR/75/M2904; how it was run: as §1
# [6] = Ratio of compound selectivity index to glucantime selectivity index for amastigote form of Leishmania braziliensis MHOM/BR/1975/M2904 infected in J774.2 cells over mouse J774.2 cells
# How it was run: (§3)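 J774.2 macrophages in MEM + 2 mM glutamine + 20% inactivated FCS were infected with stationary-phase promastigotes (10:1) for 24 h at 37 °C, 5% CO2. After washing, compounds were added at […] for 72 h. Amastigote reduction was scored in methanol-fixed, Giemsa-stained preparations; IC50 by regression; triplicates. SI = J774.2 IC50 (72 h flow cytometry)/amastigote IC50; ratio is versus Glucantime SI.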
# Leishmania infantum [7] = assay: Antileishmanial activity against promastigote form of Leishmania infantum MCAN/ES/2001/UCM-10 infected in J774.2 cells assessed as inhibition of infection in host cells at IC25 concentration incubated for 12 hrs followed by compound washout measured after 48 hrs by microscopic analysis; type: functional
# How it was run: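 J774.2 cells seeded at 1 × 10^4 cells/well on coverslips and cultured 2 days. Infected with promastigotes at 10:1 with drug at IC25 added immediately, for 12 h at 37 °C in 5% CO2. Parasites and drug washed out, then grown 10 days with washing and fresh medium every 48 h. On methanol-fixed, Giemsa-stained slides, % infected cells and amastigotes per infected cell scored from more than 200 host cells. Three determinations.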
# Leishmania infantum [8] = assay: Antileishmanial activity against promastigote form of Leishmania infantum MCAN/ES/2001/UCM-10 after 72 hrs by haemocytometric analysis; type: functional, organism-based; conditions: Leishmania infantum, MCAN/ES/2001/UCM-10, 72 h
# How it was run: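 Promastigotes grown at 28 °C in MTL medium with 10% inactivated FCS. Compounds in DMSO (0.1%), diluted in culture medium to 100, 50, 25, 10 and 1. Cells counted at 72 h in a Neubauer haemocytometric chamber. IC50 (50% inhibition) by linear regression of Kc values.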
# [9] = Ratio of compound selectivity index to glucantime selectivity index for axenic amastigote form of Leishmania braziliensis MHOM/BR/1975/M2904 over mouse J774.2 cells
# How it was run: (§4)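 Axenic amastigotes obtained by 3-day promastigote transformation in supplemented M199 + 10% heat-inactivated FCS, pH 5.4, 37 °C. […] Host toxicity: J774.2, 72 h, PI/FDA flow cytometry. SI = macrophage IC50/axenic amastigote IC50; ratio is compound SI over Glucantime SI.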
# Leishmania infantum [10] = assay: Antileishmanial activity against promastigote form of Leishmania infantum MCAN/ES/2001/UCM-10 assessed as change in succinate metabolite production at IC25 concentration after 96 hrs by H1-NMR analysis; type: functional; how it was run: as §1
# [11] = Selectivity index, ratio of IC50 for mouse J774.2 cells to IC50 for amastigote form of Leishmania braziliensis MHOM/BR/1975/M2904 infected in J774.2 cells; type: toxicity, cell-based; conditions: J774.2 cells, read-out: Ratio IC50; how it was run: as §3
# Leishmania braziliensis [12] = assay: Antileishmanial activity against promastigote form of […] Leishmania braziliensis MHOM/BR/1975/M2904 infected in J774.2 cells assessed as inhibition of infection in host cells at IC25 concentration incubated for 12 hrs […] by microscopic analysis; type: functional, MHOM/BR/75/M2904
# [13] = Selectivity index, ratio of IC50 for mouse J774.2 cells to IC50 for axenic amastigote form of Leishmania infantum MCAN/ES/2001/UCM-10; type: toxicity; conditions: J774.2 cells, read-out: Ratio IC50; how it was run: as §4
# Leishmania braziliensis [14] = assay: Antileishmanial activity against promastigote form of Leishmania braziliensis MHOM/BR/1975/M2904 assessed as empty cytoplasmic at IC25 concentration after 96 hrs by MET microscopic analysis; type: functional; conditions: MHOM/BR/75/M2904
# How it was run: (§5)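 Promastigotes at 5 × 10^5 cells/mL in MTL medium with compound at IC25 for 96 h. Ultrastructure examined by transmission electron microscopy against untreated control parasites.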
# [15] = Ratio of compound selectivity index to glucantime selectivity index for axenic amastigote form of Leishmania infantum MCAN/ES/2001/UCM-10 over mouse J774.2 cells; how it was run: as §4
# [16] = Inhibition of promastigote form Leishmania infantum MCAN/ES/2001/UCM-10 Fe-SOD by NBT reduction assay
# How it was run: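 Promastigotes sonicated in STE buffer (pH 7.8). The 35–85% ammonium sulphate fraction was desalted into 20 mM potassium phosphate/1 mM EDTA, pH 7.8, and protein was measured by Bradford. Fe-SOD activity was read spectrophotometrically as inhibition of NBT reduction by superoxide (Beyer–Fridovich); one unit gives 50% inhibition of the rate. Compounds tested at […]; IC50 by linear regression; three determinations, Newman–Keuls test.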
# [17] = Inhibition of promastigote form Leishmania braziliensis MHOM/BR/1975/M2904 Fe-SOD by NBT reduction assay; design: species or system Leishmania braziliensis MHOM/BR/75/M2904
# How it was run: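 Promastigotes sonicated in sucrose/Tris-HCl/EDTA buffer, pH 7.8, and centrifuged. Protein precipitating at 35–85% ammonium sulphate desalted into 20 mM potassium phosphate with 1 mM EDTA, pH 7.8. Protein measured by Bradford. Fe-SOD activity read spectrophotometrically as inhibition of NBT reduction by superoxide, with compounds at 0.1–50. IC50 by linear regression of Kc values; three determinations; Newman-Keuls test vs control homogenate.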
# [18] = Selectivity index, ratio of IC50 for mouse J774.2 cells to IC50 for promastigote form of Leishmania infantum MCAN/ES/2001/UCM-10; type: toxicity; conditions: J774.2 cells, read-out: Ratio IC50; how it was run: as §2
# Leishmania braziliensis [19] = assay: Antileishmanial activity against promastigote form of Leishmania braziliensis MHOM/BR/1975/M2904 assessed as cytoplasmic alterations at IC25 concentration after 96 hrs by MET microscopic analysis; type: functional; conditions: MHOM/BR/75/M2904; how it was run: as §5
# Leishmania braziliensis [20] = assay: Antileishmanial activity against promastigote form of Leishmania braziliensis MHOM/BR/1975/M2904 assessed as ethanol metabolite production at IC25 concentration after 96 hrs by H1-NMR analysis; type: functional, MHOM/BR/75/M2904; how it was run: as §1
IC50 (Leishmania infantum [8]) [µM],IC50 [16] [µM],IC50 [17] [µM],SMILES,selectivity ratio [1],Activity (Leishmania braziliensis [2]) [%],Ratio [3],Activity (Leishmania infantum [4]) [%],Activity (Leishmania braziliensis [5]) [%],Ratio [6],inhibition (INH) (Leishmania infantum [7]) [%],Ratio [9],Activity (Leishmania infantum [10]) [%],selectivity ratio [11],inhibition (INH) (Leishmania braziliensis [12]) [%],selectivity ratio [13],Activity (Leishmania braziliensis [14]),Ratio [15],selectivity ratio [18],Activity (Leishmania braziliensis [19]),Activity (Leishmania braziliensis [20]) [%]
18.8,5.7,9,Cl.c1cncc(CNCCN2CCNCc3cccc(n3)CNCC2)c1,20.3,-13,31,1,-47,57,84,39,-36,45.4,86,29.4,Active,59,24.9,Active,-59
15.5,16.1,1.3,Cl.c1ccc(CNCCN2CCNCc3cccc(n3)CNCC2)nc1,22.5,-46,20,-19,-78,30,77,32,-59,24.4,83,10,Active,20,16.4,Active,-71
18.9,6.5,15.1,Br.NCCN1CCNCc2cccc(n2)CNCC1,19.6,18,15,–,22,29,–,29,–,23.2,64,8,Active,16,12.2,Active,6
21.7,17.6,16.6,Cl.c1cc2nc(c1)CNCCN(CCNCc1cccc3ccccc13)CCNC2,29.7,8,23,-6,2,27,74,29,-3,22,71,13,Active,26,18.8,Active,-6
